The list is not random: actives were taken first. Their share in the collection is about 1.8%.
CHRM4 agonist: agonists of human muscarinic M4 receptor (CHRM4); CHO-K1 hM4/Gqi5, Fluo-8 calcium fluorescence; vehicle 0%, full acetylcholine response 100%; activation, % at 3 µM; actives 0.14% (n = 360,000); P08173; AID 624127;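 active = activation above the run mean over all test wells plus 3 SD, cut at about 32% in these data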;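 also: peak over basal fluorescence ratio per well then scaled between controls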
Target sequence (P08173 whole entry, looked up): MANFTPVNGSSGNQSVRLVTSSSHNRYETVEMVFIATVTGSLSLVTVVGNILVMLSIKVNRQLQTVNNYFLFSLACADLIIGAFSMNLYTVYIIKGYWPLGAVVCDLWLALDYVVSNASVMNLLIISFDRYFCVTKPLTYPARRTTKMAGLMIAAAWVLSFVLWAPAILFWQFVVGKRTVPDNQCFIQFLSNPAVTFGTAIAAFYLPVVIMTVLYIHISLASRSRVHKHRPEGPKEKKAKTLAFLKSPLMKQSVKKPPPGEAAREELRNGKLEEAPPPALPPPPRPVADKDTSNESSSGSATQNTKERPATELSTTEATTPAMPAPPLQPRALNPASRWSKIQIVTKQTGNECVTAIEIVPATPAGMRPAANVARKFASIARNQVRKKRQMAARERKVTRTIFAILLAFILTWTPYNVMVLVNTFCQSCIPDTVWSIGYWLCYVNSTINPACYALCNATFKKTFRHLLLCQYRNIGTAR
M5 ag: agonists of human muscarinic M5 receptor (CHRM5). P08912. AID 624037. actives 0.19% (n = 360,000). activation, % at 3 µM. CHO-K1 hM5 cells, Fluo-8 calcium fluorescence; 0% DMSO wells, 100% maximal acetylcholine response;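 active = activation above the run's mean over test compounds plus 3 SD, cut at about 23% in these data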;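 also: signal is peak over basal fluorescence ratio across the kinetic read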
CHRM5 antagonist: blocks acetylcholine activation of human M5 receptor; CHO-hM5 cells, Fluo-8 calcium fluorescence, ACh EC80; inhibition, % at 3 µM; P08912; actives 0.59% (n = 360,000);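 active = inhibition above a per-plate cutoff, the mean of that plate's test compounds plus 3 SD, cut at about 27% in these data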
CHRM5 PAM: potentiates acetylcholine response at human M5 receptor | CHO-K1 hM5, Fluo-8 calcium, ACh EC20 PAM; 0% = ACh EC20, 100% = ACh EC100 | actives 0.3% (n = 360,000) | P08912 | activation, % at 3 µM | AID 624038;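 active = activation above the run cutoff, the mean activation of all test compounds plus 3 SD, cut at about 18% in these data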
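Replicates: One well per compound, no replicates | System: Human M5 receptor in CHO-K1 cells | Benchmarks: Low control EC20 acetylcholine (0%), high control EC100 acetylcholine (100%) | Probe or stimulus: Acetylcholine, EC20 level | Times: Fluo-8 loading 80 min at 37 °C plus 30 min room temperature | Signal: Intracellular calcium via Fluo-8 fluorescence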
M4 antag: CHRM4 antagonism in calcium assay | P08173 | CHO-hM4 cells, ACh EC80, Fluo-8 calcium fluorescence | inhibition, % at 3 µM | actives 0.73% (n = 360,000);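 active = inhibition above its plate's cutoff, the mean inhibition of sample wells plus 3 SD, cut at about 27% in these data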
CHRM4 PAM: CHRM4 positive allosteric modulation; CHO-K1 hM4/Gqi5, Fluo-8 calcium fluorescence, ACh EC20; 0% = ACh EC20, 100% = maximal ACh; actives 0.4% (n = 360,000); AID 624126; activation, % at 3 µM;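 active = activation above its plate's cutoff, the mean activation of sample wells plus 3 SD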
Of the large screens only hits and unclear results are named; the others gave an inactive call.

O=C(Nc1cccc(Cl)c1)Nc1csc([N+](=O)[O-])c1	CHRM5 antagonist 28.4
Cc1ccc(C(C)C)c(OCCN)c1	none
NC(=O)c1ccccc1NC(=O)c1cccc(C(=O)Nc2ccccc2C(N)=O)n1	none
Cc1cccc(CSC(Nc2ccc(F)cc2)=C(C#N)C#N)c1	CHRM5 antagonist 29.5
Cc1ncc(CN2CCCC(C(=O)Nc3ccc(-c4cccc(F)c4)cc3)C2)n1C (stereo not drawn)	M4 antag 33
CCOc1ccc2nc(N3CCCC(C(=O)NCC4CCCO4)C3)sc2c1 (stereo not drawn)	none
O=C1NC[C@@H](CCCCN2C[C@H](Cc3ccc(O)cc3)N(CC3CCCCC3)C(=O)C2=O)N(Cc2ccccc2)C1=O	CHRM4 agonist 37
Cc1ccc(-n2nnnc2CNC(=O)c2ccc(Br)o2)cc1C	none
O=c1oc2cc(O)ccc2cc1-c1nc2ccccc2o1	CHRM4 agonist 40.7, M5 ag 26.9
Cc1oc2c(CN3CCCCC3)c(O)ccc2c(=O)c1-c1ccc(Br)cc1	M4 antag 30
CC(C)Cc1ccc(C(C)C(=O)Nc2ccccc2O)cc1 (stereo not drawn)	CHRM4 agonist 43, M5 ag 41, CHRM5 antagonist 50, M4 antag 38
Oc1ccccc1/C=N/N1CCCCC1	CHRM5 antagonist 29.8
COc1ccc(CCC(C)N2CCC(Oc3ccc(C(=O)N4CCCC4)cc3)CC2)cc1 (stereo not drawn)	M4 antag 42.0
CCOC(=O)N1CCC(NC(=O)c2cc3c(-c4cccc(OC)c4)nn(C)c3s2)CC1	CHRM4 PAM 18.5
CCCCNc1c(-c2ccc(OC)c(SC3CCCCC3)c2)nc2cc(C)ccn12	M4 antag 29
CCOc1ccccc1N(CC(=O)NCC1CCCO1)C(=O)CCC(=O)Nc1ccccn1 (stereo not drawn)	CHRM5 antagonist 42
CC(C)C(O)(C#CCN1CCCC1)c1ccccc1 (stereo not drawn)	CHRM5 antagonist 58.1, M4 antag 45.6
C[N+]12CCC(CC1)C(OC(=O)C(O)(c1ccccc1)c1ccccc1)C2 (stereo not drawn)	CHRM5 antagonist 99, M4 antag 100
Cc1csc(=O)n1CCC(=O)OCC(=O)Nc1ccc(F)c(F)c1F	none
Cc1ccccc1N(Cc1cc(=O)[nH]c2ccccc12)C(=O)C(C)C	none
CCN=C(NCC)SC1CC(=O)N(c2cccc(OCC)c2)C1=O (stereo not drawn)	CHRM5 antagonist 28, M4 antag 33
C[C@H]1CN([C@@H](C)CO)S(=O)(=O)c2ccc(Br)cc2O[C@@H]1CN(C)C(=O)C1CCOCC1	none
C=CCn1c(SCCC)nc(O)cc1=O	CHRM4 agonist 62
Cc1cc(C)cc(OCC(O)CN2C(=O)NC(C)(C)C2=O)c1 (stereo not drawn)	none
C[C@H](CO)N1C[C@H](C)[C@@H](CN(C)S(=O)(=O)c2ccccc2)Oc2c(NC(=O)c3ccncc3)cccc2C1=O	none
Cc1c(N(C(=O)c2ccccn2)C2(C(=O)NC3CCCC3)CCCCC2)c(=O)n(-c2ccccc2)n1C	none
CCc1ccc(OCc2nnc(SCc3ccc(C(=O)O)cc3)o2)cc1	CHRM4 PAM 27
C#Cc1cccc(Nc2nc(NCCOC)nc3ccsc23)c1	none
C[C@]12CCC(=O)C=C1CC[C@@H]1[C@@H]2CC[C@@]2(C)[C@H]1CC[C@@]21CCC(=O)O1	M4 antag 30
CCCNNC(=O)C(O)(c1ccccc1)c1ccccc1	none
O=c1c(/C=N\NS(=O)(=O)c2ccccc2)coc2ccc(Cl)cc12	CHRM5 antagonist 35
CCCCN(CCCC)CCCN1CC(=O)N2[C@@H](Cc3c([nH]c4ccccc34)C2(C)C)C1=O	M4 antag 86
CN(C)CCN1CCN(C2CN(C3CCCC3)S(=O)(=O)C2)CC1 (stereo not drawn)	none
CC(=O)Nc1ccc(C(=O)NC2CCSc3ccccc32)cc1 (stereo not drawn)	none
Cc1ccc(C(=O)Nc2nc3n(n2)C(c2ccccc2)CC(=O)N3)cc1 (stereo not drawn)	none
CCOC(=O)C1CCCN(C(=O)C2c3ccccc3Oc3ccccc32)C1 (stereo not drawn)	M5 ag 27.1
Cc1cc(C)n2nc(SCc3nnc(SCCCCl)o3)nc2n1	M4 antag 32
CC1CCN(c2ccc3c(c2)S(=O)(=O)c2ccccc2C3=O)CC1	none
CCCCN1CCC(CN2C(=S)NC[C@@H]2CC(C)C)CC1	none
O=C(NCCOc1ccccc1)c1ccccc1[N+](=O)[O-]	none
COc1cccc(-c2cnc(C(O)c3cccc(F)c3)[nH]2)c1 (stereo not drawn)	none
CSc1cccc(NC(=S)N(CCN(C)C)C(C)c2ccncc2)c1 (stereo not drawn)	none
Cc1ccc(C)c(N2CCN(C(=O)C(Cc3ccccc3)n3cccc3)CC2)c1 (stereo not drawn)	M5 ag 42
N#Cc1cccc(NC(=O)CSc2ccc3c4c(cccc24)C(=O)c2ccccc2-3)c1	CHRM5 antagonist 32.8
COc1cccc(NC(=O)N2CCC(NC(=O)C3CCCCC3)CC2)c1	none
COc1cccc(S(=O)(=O)Nc2cccc(C(=O)N3CCCC3)c2)c1	none
CCN(C(=O)c1ccc2c(c1)OCO2)C1CCS(=O)(=O)C1 (stereo not drawn)	none
COC(=O)c1ccc(CN2CCC(CO)(Cc3cccc(OC)c3)CC2)cc1	none
CCOC(=O)c1c(NC(=O)C(C)N2CCN(C(=O)c3ccco3)CC2)sc2c1CCCC2 (stereo not drawn)	CHRM4 agonist 41, M5 ag 27, M4 antag 49
O=C(C(=Cc1ccccc1)CN1CCCCC1)c1ccccc1	M4 antag 29
Cc1ccccc1Cn1nc(C)c(NC(=O)C2c3ccccc3Oc3ccccc32)c1C	none
NC(=O)N/N=C/c1c(F)cccc1F	CHRM4 PAM 23
O=C(CCNc1cccc(F)c1)c1cccc([N+](=O)[O-])c1	none
O=C(NC(=S)N1CCCCC1c1cccnc1)c1ccc(Br)cc1 (stereo not drawn)	CHRM4 PAM 15
COc1ccc(C(=O)c2sc3nc(-c4ccccc4)ccc3c2N)cc1	CHRM5 antagonist 34
Nc1nc(N)nc(C2C=CCCC2)n1 (stereo not drawn)	none
CCn1c(=O)c(C(=O)NNC(=O)c2ccccc2F)c(O)c2ccccc21	none
COc1ccc(OCCNC(=O)C2(C)CCN2Cc2ccc3ccccc3c2)cc1 (stereo not drawn)	M4 antag 29
Cc1oc(-c2ccccc2F)nc1CS(=O)(=O)CC(=O)NCc1ccccc1Cl	none
CN(C1CCCCC1)S(=O)(=O)c1ccc2c(c1)c(=O)c(C(=O)NCCN1CCCC1)cn2C	none

High-throughput results: PubChem, The Scripps Research Institute Molecular Screening Center
